Measured values collected from several papers.
Target: Receptor-interacting serine/threonine-protein kinase 2 (RIPK2, Homo sapiens, UniProt O43353)

For `N[C@@H]1CCN(c2nccc(-c3cnn4ncccc34)n2)C1`, the remaining binding was 95% (binding; 1 µM).
For `c1ccc(N2CCN(Cc3nc4ccccc4[nH]3)CC2)nc1`, the remaining binding was 100% (binding; competition with immobilised ligand; 1 µM).
For `CN(CCCC(F)(F)F)c1nccc(-c2cnn3ncccc23)n1`, the remaining binding was 89% (binding; 1 µM).
`O=C1NC(c2ccccn2)Sc2ccccc21` (stereo not shown) has a remaining binding of 100% (cell-free assay; competition with immobilised ligand; 1 µM).
The remaining binding of `O=C(NCCCN1CCOCC1)c1ccc(Nc2ncc(Cl)c(-c3ccc(Cl)s3)n2)cc1` is reported as 100% (binding; competition with immobilised ligand; 1 µM).
`COc1cnc(Nc2cccc(S(N)(=O)=O)c2)nc1N1CCN(c2ccccc2)C(=O)C1` has a remaining binding of 100% (binding; competition with immobilised ligand; 1 µM).
For `Cc1cnn2ncc(-c3ccnc(N(C)C)n3)c2c1`, the remaining binding was 100% (binding; 1 µM).
With `Cc1c[nH]c2nccc(Oc3c(F)cc(Nc4cc(Cl)nc(N)n4)cc3F)c12` the remaining binding was 92% (cell-free assay; competition with immobilised ligand; 0.1 µM).
With `CCN1CCN(Cc2ccc(C(=O)Nc3ccc(C)c(Oc4ccc5c(c4)CC(=O)N5)c3)cc2C(F)(F)F)CC1` the remaining binding was 100% (binding; competition with immobilised ligand; 1 µM).
`O=C(NCC1CCOCC1)c1n[nH]cc1NC(=O)c1c(F)cccc1F` gave a remaining binding of 100% (binding; competition with immobilised ligand; 1 µM).
For `CN(C)C(=O)Cn1cc(-c2nc(C3(c4ccc(-c5cnc(N)nc5)cc4)CC3)no2)cn1`, the remaining binding was 100% (cell-free assay; competition with immobilised ligand; 1 µM).
`COc1ncc2cc3ccccc3nc2c1C#N` has a remaining binding of 100% (cell-free assay; competition with immobilised ligand; 5 µM).
The remaining binding of `Cc1cc(NC(=O)c2cccc(S(F)(F)(F)(F)F)c2)cc(-n2ccn3nc(-c4cccnc4)cc23)c1` is reported as 88.6% (cell-free assay; competition with immobilised ligand; 1 µM).
`C[C@@H](c1ccc(-n2cnc3c(N)ncnc32)cc1)N1CCc2nn(C)c(Cc3ccccc3)c2C1=O` has a remaining binding of 100% (binding; competition with immobilised ligand; 0.1 µM).
For `C[C@@H]1CCN(c2nccc(-c3cnn4ncccc34)n2)C1`, the remaining binding was 91% (binding; 1 µM).
With `CN([C@@H]1CCc2c(CC(=O)O)c3ccccc3n2C1)S(=O)(=O)c1ccc(F)cc1` the remaining binding was 92% (cell-free assay; competition with immobilised ligand; 1 µM).
For `COc1ccnn2ncc(-c3ccnc(N(C)C)n3)c12`, the remaining binding was 100% (binding; 1 µM).
`O=C(c1ccc(Nc2nccc(-c3cc4ccccc4s3)n2)cc1)N1CCC(N2CCCC2)CC1` gave a remaining binding of 79% (binding; competition with immobilised ligand; 1 µM).
`CC1CCCN1c1nccc(-c2cnn3ncccc23)n1` (stereo not shown) gave a remaining binding of 89% (binding; 1 µM).
For `FC(F)(F)Oc1cccc(-c2cnc3ccc(-c4ccncc4)nn23)c1`, the remaining binding was 42% (binding; competition with immobilised ligand; 5 µM).
With `O=C(c1ccc(Nc2ncc(Cl)c(-c3ccc(Cl)s3)n2)cc1)N1CCC(N2CCCC2)CC1` the remaining binding was 89% (binding; competition with immobilised ligand; 1 µM).
`CN(C)c1nccc(-c2cnn3ncccc23)n1` gave a remaining binding of 100% (binding; 1 µM).
